MrgX1 agonist: human MrgX1 receptor agonism, primary screen; MrgX1-HEK293 cells, Fluo-4 calcium fluorescence, agonist mode; hits give high values; AID 588627; Q96LB2; B-score at 10 µM; hit rate 0.44% among 310,000;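 active means calcium response B-score plate-corrected fluorescence ratio at least 3 library SD, with starting fluorescence B-score inside 5 SD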
Target sequence (Q96LB2 whole entry, looked up): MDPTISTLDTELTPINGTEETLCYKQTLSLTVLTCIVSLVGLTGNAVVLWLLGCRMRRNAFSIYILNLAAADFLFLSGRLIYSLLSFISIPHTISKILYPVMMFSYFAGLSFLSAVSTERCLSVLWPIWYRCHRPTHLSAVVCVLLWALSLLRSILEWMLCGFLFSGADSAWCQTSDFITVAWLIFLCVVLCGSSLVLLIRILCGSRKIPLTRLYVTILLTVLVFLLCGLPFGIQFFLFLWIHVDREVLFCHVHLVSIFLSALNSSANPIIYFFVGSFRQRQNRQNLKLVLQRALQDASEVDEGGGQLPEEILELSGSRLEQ
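Material – MrgX1-expressing HEK293 cells · Input – 15,000 cells seeded per well · Dosing – compound as first of three additions · Times – overnight seeding, then 1 h dark dye loading · Measured by – kinetic Fluo-4 NW fluorescence of intracellular calcium · Read-out – B-scored fluorescence response ratio · Benchmarks – positive and negative control wells on each plate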
MrgX1 antagonist: human MrgX1 receptor antagonism, primary screen; Q96LB2; MRGX1-HEK293 calcium flux, Fluo-4, BAM8-22 antagonism; hits give low values; B-score at 10 µM; hit rate 1.3% among 310,000; AID 588676;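 active means calcium-response B-score plate-corrected more than 3 library SD below zero, starting fluorescence within 5 deviations, no agonist response on first addition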;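 further: peak minus trough fluorescence over baseline after final BAM8-22 challenge near maximal dose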
MrgX1 allo act: human MrgX1 positive allosteric modulation, primary screen; Q96LB2; B-score at 10 µM; hit rate 0.63% among 310,000; AID 588675; MrgX1-HEK293, Fluo-4 calcium flux, FDSS; hits give high values;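 active means plate-corrected calcium response at least 3 library SD above typical, normal starting fluorescence, not activating the receptor alone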;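 further: compound read alongside a low EC10 to EC30 dose of BAM8-22 agonist; peak minus trough fluorescence over baseline measured at the second addition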
RGS4 inh: inhibitors of human RGS4; P49798; B-score at 10 µM; hit rate 0.45% among 310,000; HEK293 M3R/RGS4 inducible, Fluo-4 calcium flux; hits give high values; triggered by carbachol at its EC20;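 active means B-score, a plate-corrected calcium signal, over three deviations above library mean, with baseline fluorescence within five deviations of library mean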;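 further: RGS4 expression induced by doxycycline in cells with stable M3 receptor; B-score is computed from the integrated fluorescence ratio over baseline after carbachol; higher B-score means a larger calcium signal and so more RGS4 inhibition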
Target sequence (P49798 whole entry, looked up): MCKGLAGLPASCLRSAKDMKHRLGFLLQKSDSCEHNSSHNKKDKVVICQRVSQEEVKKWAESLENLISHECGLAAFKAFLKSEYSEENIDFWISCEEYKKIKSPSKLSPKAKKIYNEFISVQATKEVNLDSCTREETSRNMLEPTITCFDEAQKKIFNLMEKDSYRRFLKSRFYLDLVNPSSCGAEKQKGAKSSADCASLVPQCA
RGS4 act: potentiators or activators of RGS4; HEK293 M3R/inducible RGS4, carbachol calcium flux Fluo4; hits give low values; B-score at 10 µM; hit rate 0.92% among 310,000;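 active means B-score of the integrated calcium signal more than 4 SD below the library mean, with starting fluorescence not abnormally high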;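 further: negative B-score means reduced calcium response which marks RGS4 activation or potentiation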
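Material: Inducible-RGS4 HEK293 cells carrying M3 receptor; also added: carbachol at ECmax as muscarinic agonist stimulus; incubation: compound preincubation 20 min at room temperature before agonist; signal: Fluo4-AM (2 µM) calcium-flux fluorescence, kinetic read; measure: integrated calcium ratio converted to B score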
RGS4 activ val: RGS4 activation, validation assay. shares compounds with RGS4 act. HEK293 M3R/RGS4 inducible, carbachol calcium flux Fluo4. inhibition, % at 10 µM. hit rate 89% among 1,100;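 active means inhibition above 3 SD of the buffer control wells, cut at about 41% in these data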;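 further: signal is the integrated peak-minus-minimum Fluo4 fluorescence over baseline ratio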
M3R Ca counter: counter-screen for RGS4 activators: effect in non-induced cells; shares compounds with RGS4 act; HEK293 M3R non-induced RGS4, Fluo4 calcium flux; after carbachol challenge at its EC90; inhibition, % at 10 µM; hit rate 82% among 1,100; AID 602283;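 active means inhibition exceeding 3 SD of buffer-only control wells, cut at about 26% in these data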;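 further: percent drop in integrated peak-minus-baseline over baseline Fluo4 ratio after carbachol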
* = called active by the depositor. In the library only some 3.5% were active in any assay of this set; here they are far more common.

`CC1(C)Cc2c(cnn2-c2ccc(F)cc2)C(NC(=O)CN2CCCC2=O)C1` (centres undefined) gave MrgX1 agonist inactive, MrgX1 antagonist inactive, MrgX1 allo act inactive, RGS4 inh inactive and RGS4 act inactive.
For C1CN(c2nc3nonc3nc2N2C[C@H]3CC[C@H]2C3)CCS1 the results were MrgX1 agonist inactive, MrgX1 antagonist inactive, MrgX1 allo act inactive, RGS4 inh inactive and RGS4 act inactive.
Screening N#C/C(=C\c1ccc(O)cc1)C(=O)N1CCCC1 returned MrgX1 agonist inactive, MrgX1 antagonist inactive, MrgX1 allo act inactive, RGS4 inh inactive and RGS4 act inactive.
Screening Cc1cc[n+](-c2[nH]c(=O)sc2/C=N/NC([S-])=Nc2ccccc2)cc1 returned MrgX1 agonist inactive, MrgX1 antagonist inactive, MrgX1 allo act inactive, RGS4 inh inactive and RGS4 act inactive.
COc1cc(C(=O)COC(=O)C2CCN(c3ccc(C(F)(F)F)cn3)CC2)ccc1OC(F)F was read as MrgX1 agonist inactive, MrgX1 antagonist inactive, MrgX1 allo act inactive, RGS4 inh inactive, RGS4 act -8.7*, RGS4 activ val 76* and M3R Ca counter 84*.
CCN(CC)CCNC(=O)c1ccc(NC(=O)c2cccc(S(=O)(=O)Nc3ccc(C)cc3)c2)cc1 was read as MrgX1 agonist inactive, MrgX1 antagonist inactive, MrgX1 allo act inactive, RGS4 inh inactive, RGS4 act -12*, RGS4 activ val 92* and M3R Ca counter 69*.
C[n+]1cccc2ccc3c(c21)OC(N)=C(C#N)C3c1ccccc1 (centres undefined) was read as MrgX1 agonist inactive, MrgX1 antagonist inactive, MrgX1 allo act inactive, RGS4 inh inactive, RGS4 act -12*, RGS4 activ val 76* and M3R Ca counter 84*.
For CC(=O)c1cccc(OCC(=O)N2CCN(c3ccc(C(F)(F)F)cn3)CC2)c1 the results were MrgX1 agonist inactive, MrgX1 antagonist inactive, MrgX1 allo act inactive, RGS4 inh inactive, RGS4 act -12*, RGS4 activ val 0 and M3R Ca counter 0.
CCc1ccc(NS(=O)(=O)c2cccc3nsnc23)cc1 was read as MrgX1 agonist inactive, MrgX1 antagonist inactive, MrgX1 allo act inactive, RGS4 inh inactive, RGS4 act -8.6*, RGS4 activ val 72* and M3R Ca counter 84*.
For Cc1ccc2[nH]c(C(=O)N3CCN(C(c4ccccc4)c4ccccc4)CC3)cc2c1 the results were MrgX1 agonist inactive, MrgX1 antagonist inactive, MrgX1 allo act inactive, RGS4 inh inactive and RGS4 act inactive.
Screening N#Cc1ccc(-c2nc3cc(Cl)ccc3c(=O)n2O)cc1 returned MrgX1 agonist inactive, MrgX1 antagonist inactive, MrgX1 allo act inactive, RGS4 inh inactive and RGS4 act inactive.
`COc1cccc(C2SCC(=O)N2c2ccc(Br)cc2)c1OC` (centres undefined) gave MrgX1 agonist inactive, MrgX1 antagonist inactive, MrgX1 allo act inactive, RGS4 inh inactive, RGS4 act -9.8*, RGS4 activ val 91* and M3R Ca counter 92*.
Screening COc1ccc(C(=O)Nc2ccc(NS(=O)(=O)c3ccccc3)cc2)cc1OC returned MrgX1 agonist inactive, MrgX1 antagonist inactive, MrgX1 allo act inactive, RGS4 inh inactive and RGS4 act inactive.
For CCOC(=O)c1c(-c2ccc(C)cc2)csc1NC(=O)C1CC=CCC1C(=O)O (centres undefined) the results were MrgX1 agonist inactive, MrgX1 antagonist inactive, MrgX1 allo act inactive, RGS4 inh inactive and RGS4 act inactive.
For CCN(Cc1nc(-c2ccc(C)cc2)no1)C(=O)c1ccco1 the results were MrgX1 agonist inactive, MrgX1 antagonist inactive, MrgX1 allo act inactive, RGS4 inh inactive and RGS4 act inactive.
Screening COc1ccc(OC)c(NC(=O)CCN2C(=O)c3ccccc3C2=O)c1 returned MrgX1 agonist inactive, MrgX1 antagonist inactive, MrgX1 allo act inactive, RGS4 inh inactive and RGS4 act inactive.
For Cc1cc(NC(=O)Nc2ccccc2F)ccc1Br the results were MrgX1 agonist inactive, MrgX1 antagonist inactive, MrgX1 allo act inactive, RGS4 inh inactive and RGS4 act inactive.
`CC(=O)c1cccc(NC(=O)COc2ccc(S(=O)(=O)N3CCCCC3)cc2)c1` gave MrgX1 agonist inactive, MrgX1 antagonist inactive, MrgX1 allo act inactive, RGS4 inh inactive and RGS4 act inactive.
Cc1cc(C)n(CC(O)COc2ccccc2Br)n1 (centres undefined) was read as MrgX1 agonist inactive, MrgX1 antagonist inactive, MrgX1 allo act inactive, RGS4 inh inactive and RGS4 act inactive.
For Oc1ccc(Cl)cc1CNCC1CCCCC1 the results were MrgX1 agonist inactive, MrgX1 antagonist inactive and MrgX1 allo act inactive.
For CN(CCN(C)C(C)(C)C)C(=O)C(c1ccccc1)c1ccccc1 the results were MrgX1 agonist inactive, MrgX1 antagonist inactive, MrgX1 allo act inactive, RGS4 inh inactive, RGS4 act -12*, RGS4 activ val 94* and M3R Ca counter 75*.
Screening CC(=O)Nc1ccc(CN2CCN(C3CCCC3)C(CCO)C2)cc1 (centres undefined) returned MrgX1 agonist inactive, MrgX1 antagonist inactive, MrgX1 allo act inactive, RGS4 inh inactive, RGS4 act -8*, RGS4 activ val 88* and M3R Ca counter 52*.
For O=C1NC2CCc3nc4ccccc4c(=O)n3C2=Nc2ccccc21 (centres undefined) the results were MrgX1 agonist inactive, MrgX1 antagonist inactive, MrgX1 allo act inactive, RGS4 inh inactive, RGS4 act -9.8*, RGS4 activ val 0 and M3R Ca counter 0.
C=CCc1cccc2cc(C(=O)Nc3ccc(CC(=O)O)cc3)c(=O)oc12 was read as MrgX1 agonist inactive, MrgX1 antagonist inactive, MrgX1 allo act inactive, RGS4 inh inactive and RGS4 act inactive.
`CN(C)CCCNC(=O)c1ccc(-c2nc(-c3ccc(Cl)cc3)cs2)cc1` gave MrgX1 agonist inactive, MrgX1 antagonist inactive, MrgX1 allo act inactive, RGS4 inh inactive, RGS4 act -8.2*, RGS4 activ val 96* and M3R Ca counter 98*.
CSc1ccc(C(=O)C2CCCN(Cc3ccc(N4CCNC4=O)cc3)C2)cc1 (centres undefined) was read as MrgX1 agonist inactive, MrgX1 antagonist inactive, MrgX1 allo act inactive, RGS4 inh inactive, RGS4 act -8*, RGS4 activ val 91* and M3R Ca counter 57*.

Compound activity: PubChem, Johns Hopkins Ion Channel Center
